Experimental data reported in the EternaBench riboswitch data.

Tested on: MS2 coat protein
Experiment: apparent Kd, MS2 coat protein; higher = weaker binding; RNA-MaP array; FMN 200 µM where present
Method in brief: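 Stalled E. coli RNA polymerase produced the designs on Illumina sequencing-chip clusters. SNAP-549-labelled MS2 coat protein was added from 0.7 or 1.5 nM, doubling to 3 µM, without and then with constant ligand, in 100 mM Tris-HCl pH 7.5, 80 mM KCl, 4 mM MgCl2, BSA, DTT, yeast tRNA and Tween-20. The apparent Kd is the median of filtered per-cluster fits of green signal normalised to red-channel RNA signal and control-cluster median Fmax.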

[1] = designed as: OFF switch for flavin mononucleotide, no ligand
[2] = ligand present: flavin mononucleotide, designed as: OFF switch for flavin mononucleotide
[3] = designed as: ON switch for flavin mononucleotide, no ligand
[4] = ligand present: flavin mononucleotide, designed as: ON switch for flavin mononucleotide

## GAGGUACAUGAGGAUCACCCAUGUGAGGAUAUAGUGGAAGAUUGAGAGAGGUGGAGGACUAGAAGGCACAGUGG
[1]
  apparent Kd: 67.3 nM
[2]
  apparent Kd: 66.2 nM

## AAACAUGUCCGAGGAUAUCUGAAAACAUUUUUAAGAGAAGGCGGACAUGAGGAUCACCCAUGUCUCUCCUCAUCAAAUCCAAAU
[1]
  apparent Kd: 17.5 nM
[2]
  apparent Kd: 73.2 nM

## AUGCUUCACACAGGAUAUACAUGAGGAUCACCCAUGUGUCCAAAGUAGCUGACACGAGCUACGCGGUAGAAGGGUGUGAAGCAU
[1]
  apparent Kd: 17.3 nM
[2]
  apparent Kd: 54.3 nM

## UUUCUCUGGGCGUCUUCUUACAUGAGGAUCACCCAUGUUUCAUAGGAUAUGCUAUAGUGUUACAUGCAGAAGGAUGUUUGUUUU
[1]
  apparent Kd: 234 nM
[2]
  apparent Kd: 474 nM

## AAUUCGUUCUAGAAGGUGCAUUUGUUAAACGUGCAAGGAUAUAGACAUGAGGAUCACCCAUGUCUAUGAGACAUCGGCCUCCUG
[1]
  apparent Kd: 5.33 nM
[2]
  apparent Kd: 8.23 nM

## AGUAUGCGAGGAUAUACAUGAGGAUCACCCAUGUGAGAGAUAAAAGUGAGAAAGACAAGUAGAAGGCGCGUACA
[1]
  apparent Kd: 61.9 nM
[2]
  apparent Kd: 451 nM

## AUCUUUAACAUAGGAUAUAGUAUGAAGGUUUAUUUAGAAGGAUGUCACAUGAGGAUCACCCAUGUAUUAGGAUUACCCAUGUAU
[1]
  apparent Kd: 30.1 nM
[2]
  apparent Kd: 23.1 nM

## GAAGUUAGAGGAUAUACAUGAGGAUCACCCAUGUGUGAAGUUAACUUUGUAUAUUAAUGUAGAAGGCUAACUUC
[1]
  apparent Kd: 42.5 nM
[2]
  apparent Kd: 118 nM

## GGGCUGUCAGGAUAUGCUUCGGCUUCGGAAAUGAAGUUGAAGUAGAAGGGACAUGAGGAUCACCCAUGUGGCCC
[1]
  apparent Kd: 28.9 nM
[2]
  apparent Kd: 35 nM

## GUGCCUUGGGAGAAGGCCGAUAGCAAAGCUAUCGGAGGAUAUUCAUACCGGAAACGGACAUGAGGAUCACCCAUGUGGCACAAA
[3]
  apparent Kd: 1280 nM
[4]
  apparent Kd: 51.7 nM

## GUGGCUAGUGCAGGAUAUCGGCGCGUGUAGUGUCGAGAAGGGCACAUGAGGAUCACCCAUGUGAUCAAUCACUGCUAAGGCCGC
[1]
  apparent Kd: 5.12 nM
[2]
  apparent Kd: 5.38 nM

## GGAUAGGACAGAGGAUAUACGUGCUAGAGAUACUGGCAAAAUUUCCUCACAUGAGGAUCACCCAUGUAGAAGGCUGUCCUAUCG
[1]
  apparent Kd: 16.6 nM
[2]
  apparent Kd: 374 nM

## UGUACUUAUUUUAAUUAUGAUUUACUAGAAGGUAGAUACAUGAGGAUCACCCAUGUUUAGAGUUCUAAGGAUAUAGAUUUUAUC
[3]
  apparent Kd: 10.3 nM
[4]
  apparent Kd: 10.2 nM

## UAUAUAUAGUAAGGAUAUGUAAUUAUUUUAUUAACAGAAGGUACUGACAUGAGGAUCACCCAUGUUUUAGUGUGGGCAUGUAGA
[1]
  apparent Kd: 83.5 nM
[2]
  apparent Kd: 184 nM

## ACAUGUAAUGCAGGAUAUUUUACACAUGAGGAUCACCCAUGUGACCAGAGGAAUUGCUAUGAGUAAAAGAAGGGUAUGUACAUG
[1]
  apparent Kd: 72.3 nM
[2]
  apparent Kd: 86.4 nM

## AGCUACGUUUCGUAGCAGCUAGGUGAGGAUAUCCACUCUACAUGAGGAUCACCCAUGUUAACAUGGGAGAAGGCGCCUAGAAAG
[3]
  apparent Kd: 104 nM
[4]
  apparent Kd: 11.8 nM

## UGUCCAUAGCAGAAGGACAUAAAUACAUGACCAAACAUGAGGAUCACCCAUGUAGGAUAUGCUAUGGACUAAGAGCGAAAGCUC
[1]
  apparent Kd: 6.6 nM
[2]
  apparent Kd: 9.31 nM

## AUACCACGAGGAUAUCGUCUAUAAUACAUGAGGAUCACCCAUGUUAUAUCUGUAAUGUUUCGAGAAGGCGUUUGUU
[1]
  apparent Kd: 24.3 nM
[2]
  apparent Kd: 17.1 nM

## CGUCUAUGCAAGAAGGCAUGAAACAUGAGGAUCACCCAUGUCAAAGACAUGAGGAUAUUGCAUAGACGAAAAGUGCGAAAGCAC
[4]
  apparent Kd: 3.32 nM

## AAGACUAGAGGAUAUACAUGAGGAUCACCCAUGUAACUGUCAGGUGACUGACGGAAAUGUAGAAGGCUAGUCAA
[1]
  apparent Kd: 16.2 nM
[2]
  apparent Kd: 37.9 nM

## AGAAAGAAGCAAGGAUAUUGUAAGGUUAAUGUACAAGAAGGUGCUGUUUAUGUCUCUUAACAUGAGGAUCACCCAUGUUUUGGU
[3]
  apparent Kd: 19.2 nM
[4]
  apparent Kd: 18.8 nM

## UCAUUGGUAGUGAGGAUAUCGGUGUGAUGGAAUGACGAGAAGGCACAUGAGGAUCACCCAUGUAAGAUUGGGCU
[1]
  apparent Kd: 314 nM
[2]
  apparent Kd: 436 nM

## CAGCGAAAGUAGAAGGCAGUACUGAUACAGUACUGAGGAUAUACAUGAGGAUCACCCAUGUACUUCAGCUGGAAAUAAAUAAAU
[1]
  apparent Kd: 5.94 nM
[2]
  apparent Kd: 6.97 nM

## GUGUACAGAGGAUAUACAGGAGCAUGGAAACAUGCAACUUCACAUGAGGAUCACCCAUGUAGAAGGCUGUACAC
[1]
  apparent Kd: 16 nM
[2]
  apparent Kd: 47.9 nM

## GGUCGUCAAGUCAGGAUAUCGUAUAAUAGAUAUAACGAGAAGGGACAUGAGGAUCACCCAUGUCGUCUCAUCAG
[1]
  apparent Kd: 17.1 nM
[2]
  apparent Kd: 23.7 nM

## GACAGACAUGAGGAUCACCCAUGUACAAACGUACAAGGAUAUGUGUGGAAACCGUACUAUACAGAAGGUGUCUGUC
[3]
  apparent Kd: 121 nM
[4]
  apparent Kd: 151 nM

## AGCUAGUCAGGAUAUACAAACAUGUCAAAAGACGUGAGGGAACAUGAGGAUCACCCAUGUAGAAGGGACUAGCA
[1]
  apparent Kd: 53.6 nM
[2]
  apparent Kd: 195 nM
